Each structure is given as a SMILES string.

Series [1] can be described thus: Inhibition of wild type NS5B in HCV genotype 1b replicon expressed in human HuH7 cells after 72 hrs by bright Glo-luciferase reporter gene assay. Particulars: Hepatitis C virus, Huh-7, 72 h. Type of series: cell-based, Hepatitis C virus subtype 1b. Summed up: (§1)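 Huh7 cells carrying HCV genotype 1b replicon, 8000 per well, in duplicate 3-fold dilution series with 0.5% DMSO final; 72 h at 37 °C, 5% CO2. Viability read by Cell Titer-Fluor fluorescence after 5 min; replicon inhibition read by Bright-Glo luciferase luminescence in the same wells. EC50 and CC50 come from curve fitting.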
(A replicon is a self-replicating genome or part of one, used to study replication in cells.)

Series [2] deals with Huh-7. In words: Cytotoxicity against human HuH7 cells assessed as reduction in cell viability up to 100 uM after 72 hrs by Cell Titer-Fluor Cell assay. Type of series: cell-based. The conditions noted are these: huh-7, 72 h. Summed up: as §1
The test system of series [3] is Hepatitis C virus subtype 1b. In words: Ratio of EC50 for HCV genotype 1b replicon NS5B S282T mutant to EC50 for wild type HCV genotype 1b replicon NS5B. The essentials:
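Huh7 cells carrying wild-type or S282T mutant HCV genotype 1b replicon, 8000 cells per well, exposed to 3-fold compound dilution series (0.5% DMSO final, duplicates) for 72 h at 37 °C, 5% CO2. Replicon activity read by Bright-Glo luciferase luminescence. EC50 averaged from duplicate determinations; ratio taken as S282T EC50 over wild-type EC50.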

Series [4] in a line: Half life in human plasma […] by LC/MS/MS analysis. Type of series: ADME, cell-free. The essentials: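 Pooled human plasma adjusted to pH 7.4 and prewarmed, then spiked to 2 μM final from a 200 μM DMSO working solution, in duplicate. Sampled at 0, 10, 30, 60 and 120 min and quenched with acetonitrile containing tolbutamide and buspirone. LC/MS/MS (MRM) peak area ratios; ke from linear regression of the initial linear phase, t1/2 = ln2/ke.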

Series [5] can be described thus: Half life in human liver S9 fraction at 10 uM by LC/MS/MS analysis. Format: ADME. Summed up: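 Compound at 10 μM working solution (1% DMSO, 5% MeOH in 100 mM Tris) incubated at 37 °C with human liver S9 at 1 mg protein/mL final. Reactions stopped with cold acetonitrile containing tolbutamide internal standard at 0, 5, 10, 20, 30 and 60 min. Parent measured by LC/MS/MS (MRM) as analyte/IS peak area ratio, given as percent remaining versus 0 min; half-life fitted.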

As usually defined, the EC50 is the concentration needed to bring the measured effect to its halfway point. A low value points to greater potency. `CC(C)OC(=O)[C@H](C)N[P@](=O)(OC[C@H]1O[C@@H](n2ccc(NC(=O)/C=C/c3ccccc3)nc2=O)[C@](C)(F)[C@@H]1O)Oc1ccccc1` displayed an EC50 in series [1] of 4080 nM. Also, in series [2], the Activity result is recorded as “Non-Toxic”.

Compound `CCCCCC(=O)Nc1ccn([C@@H]2O[C@H](CO[P@@](=O)(N[C@@H](C)C(=O)OC(C)C)Oc3ccccc3)[C@@H](O)[C@@]2(C)F)c(=O)n1` displayed an EC50 in series [1] of 250 nM. For the same compound, in series [2], the Activity entry was “Non-Toxic”.

In the case of `CC(C)OC(=O)[C@H](C)N[P@](=O)(OC[C@H]1O[C@@H](n2ccc(NC(=O)CCc3ccccc3)nc2=O)[C@](C)(F)[C@@H]1O)Oc1ccccc1`, the concentration giving a half-maximal response (EC50) in series [1] was 1470 nM. Also, in series [2], the Activity entry is recorded as “Non-Toxic”.

As to `CCOC(=O)Nc1ccn([C@@H]2O[C@H](CO[P@@](=O)(N[C@@H](C)C(=O)OC(C)C)Oc3ccccc3)[C@@H](O)[C@@]2(C)F)c(=O)n1`, the EC50 in series [1] came to 8360 nM. In addition, the Activity result in series [2] was “Non-Toxic”.

Turning to `CC(C)OC(=O)Nc1ccn([C@@H]2O[C@H](CO[P@@](=O)(N[C@@H](C)C(=O)OC(C)C)Oc3ccccc3)[C@@H](O)[C@@]2(C)F)c(=O)n1`, in series [1], it took 3870 nM to reach a half-maximal effect (EC50). Moreover, the Activity entry in series [2] is recorded as “Non-Toxic”.

For `CC(=O)Nc1ccn([C@@H]2O[C@H](CO[P@@](=O)(N[C@@H](C)C(=O)OC(C)C)Oc3ccccc3)[C@@H](O)[C@@]2(C)F)c(=O)n1`, the EC50 in series [1] was found to be 1040 nM. In addition, the Activity result in series [2] was “Non-Toxic”.

As for `CCCCCOC(=O)Nc1ccn([C@@H]2O[C@H](CO[P@@](=O)(N[C@@H](C)C(=O)OC(C)C)Oc3ccccc3)[C@@H](O)[C@@]2(C)F)c(=O)n1`, the EC50 in series [1] is greater than 10000 nM. Moreover, in series [2], the Activity entry was “Non-Toxic”.

The compound `CC(C)OC(=O)[C@H](C)N[P@](=O)(OC[C@H]1O[C@@H](n2ccc(NC(=O)C3CCC3)nc2=O)[C@](C)(F)[C@@H]1O)Oc1ccccc1` showed an EC50 in series [1] of 190 nM. The Activity entry in series [2] is on record as “Non-Toxic”.

Turning to `CC(C)OC(=O)[C@H](C)N[P@](=O)(OC[C@H]1O[C@@H](n2ccc(NC(=O)c3ccccc3)nc2=O)[C@](C)(F)[C@@H]1O)Oc1ccccc1`, in series [1], a half-maximal response (EC50) required 1990 nM. Besides, in series [2], the Activity result is reported as “Non-Toxic”.

As for `CC(C)OC(=O)[C@H](C)N[P@](=O)(OC[C@H]1O[C@@H](n2ccc(NC(=O)C(C)C)nc2=O)[C@](C)(F)[C@@H]1O)Oc1ccccc1`, the EC50 in series [1] is 2200 nM. In addition, in series [2], the Activity entry was “Non-Toxic”.

Compound `CC(C)OC(=O)[C@H](C)N[P@](=O)(OC[C@H]1O[C@@H](n2ccc(NC(=O)c3ccc(Cl)cc3)nc2=O)[C@](C)(F)[C@@H]1O)Oc1ccccc1` yielded a concentration for a half-maximal effect (EC50) in series [1] of 1920 nM. Moreover, the Activity entry in series [2] is listed as “Non-Toxic”.

Regarding `CCC(=O)Nc1ccn([C@@H]2O[C@H](CO[P@@](=O)(N[C@@H](C)C(=O)OC(C)C)Oc3ccccc3)[C@@H](O)[C@@]2(C)F)c(=O)n1`, the EC50 in series [1] worked out at 1480 nM. The Activity entry in series [2] is reported as “Non-Toxic”.

The compound `CCCOC(=O)Nc1ccn([C@@H]2O[C@H](CO[P@@](=O)(N[C@@H](C)C(=O)OC(C)C)Oc3ccccc3)[C@@H](O)[C@@]2(C)F)c(=O)n1` displayed an EC50 in series [1] of 6010 nM. Also, in series [2], the Activity result is listed as “Non-Toxic”.

Compound `CCCCC(=O)Nc1ccn([C@@H]2O[C@H](CO[P@@](=O)(N[C@@H](C)C(=O)OC(C)C)Oc3ccccc3)[C@@H](O)[C@@]2(C)F)c(=O)n1` showed an EC50 in series [1] of 190 nM. Besides, the Activity result in series [2] was “Non-Toxic”.

In series [1], `CC(C)OC(=O)[C@H](C)N[P@](=O)(OC[C@H]1O[C@@H](n2ccc(NC(=O)Cc3ccccc3)nc2=O)[C@](C)(F)[C@@H]1O)Oc1ccccc1` displayed an EC50 of 1320 nM. In addition, in series [2], the Activity entry was “Non-Toxic”.

For `CC(C)OC(=O)[C@H](C)N[P@](=O)(OC[C@H]1O[C@@H](n2ccc(NC(=O)C3CC3)nc2=O)[C@](C)(F)[C@@H]1O)Oc1ccccc1`, the response in series [1] was half-maximal at 2250 nM (EC50). The Activity result in series [2] was “Non-Toxic”.

For `CCCCCCOC(=O)Nc1ccn([C@@H]2O[C@H](CO[P@@](=O)(N[C@@H](C)C(=O)OC(C)C)Oc3ccccc3)[C@@H](O)[C@@]2(C)F)c(=O)n1`, the EC50 in series [1] is greater than 10000 nM. The Activity entry in series [2] is “Non-Toxic”.

As a reminder, the half-life is how long it takes for the measured level to halve. With `CC(C)OC(=O)[C@H](C)N[P@](=O)(OC[C@H]1O[C@@H](n2ccc(=O)[nH]c2=O)[C@](C)(F)[C@@H]1O)Oc1ccccc1` [SOFOSBUVIR], the response in series [1] was half-maximal at 150 nM (EC50). In series [2], the Activity result was “Non-Toxic”. For the same compound, the Ratio EC50 in series [3] is 8.1. The half-life in series [4] was greater than 231 min. This compound also came in with a half-life at 10 µM in series [5] of 48.1 min.

With `CC(C)OC(=O)[C@H](C)N[P@](=O)(OC[C@H]1O[C@@H](n2ccc(NC(=O)C(C)(C)Oc3ccc(Cl)cc3)nc2=O)[C@](C)(F)[C@@H]1O)Oc1ccccc1`, the EC50 in series [1] was 4020 nM. The Activity entry in series [2] is reported as “Non-Toxic”.

In series [1], `CCCCOC(=O)Nc1ccn([C@@H]2O[C@H](CO[P@@](=O)(N[C@@H](C)C(=O)OC(C)C)Oc3ccccc3)[C@@H](O)[C@@]2(C)F)c(=O)n1` showed an EC50 of 2610 nM. Further, the Activity entry in series [2] is “Non-Toxic”.

In series [1], `CCC(CC)C(=O)Nc1ccn([C@@H]2O[C@H](CO[P@@](=O)(N[C@@H](C)C(=O)OC(C)C)Oc3ccccc3)[C@@H](O)[C@@]2(C)F)c(=O)n1` returned an EC50 greater than 10000 nM. For the same compound, the Activity entry in series [2] was “Non-Toxic”.

Take `CC(C)OC(=O)[C@H](C)N[P@](=O)(OC[C@H]1O[C@@H](n2ccc(NC(=O)OCc3ccccc3)nc2=O)[C@](C)(F)[C@@H]1O)Oc1ccccc1`: in series [1], the EC50 is greater than 10000 nM. Moreover, the Activity result in series [2] is given as “Non-Toxic”.

The compound `CC(C)OC(=O)[C@H](C)N[P@](=O)(OC[C@H]1O[C@@H](n2ccc(NC(=O)C3CCCCC3)nc2=O)[C@](C)(F)[C@@H]1O)Oc1ccccc1` showed an EC50 in series [1] of 4200 nM. Also, in series [2], the Activity entry is given as “Non-Toxic”.

`CC(C)CCC(=O)Nc1ccn([C@@H]2O[C@H](CO[P@@](=O)(N[C@@H](C)C(=O)OC(C)C)Oc3ccccc3)[C@@H](O)[C@@]2(C)F)c(=O)n1` came in with an EC50 in series [1] of 670 nM. In series [2], the Activity entry is reported as “Non-Toxic”.

With `CCC(CC)OC(=O)Nc1ccn([C@@H]2O[C@H](CO[P@@](=O)(N[C@@H](C)C(=O)OC(C)C)Oc3ccccc3)[C@@H](O)[C@@]2(C)F)c(=O)n1`, the 50% effective concentration (EC50) in series [1] is greater than 10000 nM. Also, the Activity entry in series [2] is “Non-Toxic”.

The compound `CC(C)OC(=O)[C@H](C)N[P@](=O)(OC[C@H]1O[C@@H](n2ccc(N)nc2=O)[C@](C)(F)[C@@H]1O)Oc1ccccc1` returned an EC50 in series [1] of 660 nM. In addition, in series [2], the Activity entry is listed as “Non-Toxic”. In addition, in series [3], the Ratio EC50 amounted to 4.1. The compound further gave a half-life in series [4] greater than 231 min. The compound also registered a half-life at 10 µM in series [5] of 107 min.

In the case of `COc1ccc(C(=O)Nc2ccn([C@@H]3O[C@H](CO[P@@](=O)(N[C@@H](C)C(=O)OC(C)C)Oc4ccccc4)[C@@H](O)[C@@]3(C)F)c(=O)n2)cc1`, the EC50 in series [1] was greater than 10000 nM. Moreover, in series [2], the Activity entry is “Non-Toxic”.

Consider `CC(C)OC(=O)[C@H](C)N[P@](=O)(OC[C@H]1O[C@@H](n2ccc(NC(=O)OC3CCCCC3)nc2=O)[C@](C)(F)[C@@H]1O)Oc1ccccc1`, for which the EC50 in series [1] was greater than 10000 nM. For the same compound, the Activity result in series [2] is on record as “Non-Toxic”.

For `CC(C)C(=O)OC[C@H]1O[C@@H](n2ccc(N)nc2=O)[C@](C)(F)[C@@H]1OC(=O)C(C)C` [MERICITABINE], the response in series [1] was half-maximal at 1110 nM (EC50). The Activity entry in series [2] is listed as “Non-Toxic”.

`CCCC(CCC)C(=O)Nc1ccn([C@@H]2O[C@H](CO[P@@](=O)(N[C@@H](C)C(=O)OC(C)C)Oc3ccccc3)[C@@H](O)[C@@]2(C)F)c(=O)n1` came in with an EC50 in series [1] of 1640 nM. In addition, the Activity entry in series [2] is “Non-Toxic”.

On to `CC(C)COC(=O)Nc1ccn([C@@H]2O[C@H](CO[P@@](=O)(N[C@@H](C)C(=O)OC(C)C)Oc3ccccc3)[C@@H](O)[C@@]2(C)F)c(=O)n1`, for which the EC50 in series [1] was greater than 10000 nM. In addition, the Activity result in series [2] was “Non-Toxic”.
